Where a name gives a salt, the structure may show the parent alone.
Key:
Assay type in all cases: functional, organism-based
Plasmodium falciparum [1] = test: Growth inhibition after 72 hrs of Plasmodium falciparum 3D7 by SYBR green assay; settings: 3D7, 72 h
Outline: (§1)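 Cultures were set up as for the ELISA arm: 0.5% parasitemia, 2% hematocrit, 72 h at 37°C, 5% O2/5% CO2/90% N2, twofold drug dilutions in duplicate. Plates were frozen at −80°C and thawed 2 h. 100 μl culture was mixed with an equal volume of SYBR green I in lysis buffer (Tris 20 mM pH 7.5, EDTA, saponin, Triton X-100), then held 1 h at RT. Fluorescence was read at 485/535 nm, with an uninfected-RBC background control. IC50/IC90 were derived by nonlinear fitting.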

Plasmodium falciparum [2] = test: Growth inhibition after 72 hrs of Plasmodium falciparum 3D7 by HRPII ELISA; settings: 3D7, 72 h
Outline: (§2)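 Ring-stage cultures (≥70% rings) diluted to 0.5% parasitemia, 2% hematocrit, in RPMI with Albumax I or 10% human serum. Incubated 72 h at 37°C under 5% O2/5% CO2/90% N2 in plates predosed in duplicate with twofold dilutions (chloroquine 3.8–242 nM, quinine 10.8–346 nM, mefloquine 1.1–37.7 nM). Plates were then frozen and thawed. Lysate was assayed by HRPII capture ELISA (IgM capture, HRP detector), A450. IC50/IC90 were derived by nonlinear fitting.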

Plasmodium falciparum [3] = test: Growth inhibition after 72 hrs of Plasmodium falciparum D6 by SYBR green I assay; settings: D6, 72 h; outline: as §1
Plasmodium falciparum [4] = test: Growth inhibition after 72 hrs of Plasmodium falciparum D6 by HRPII ELISA; settings: D6, 72 h; outline: as §2
Plasmodium falciparum [5] = test: Growth inhibition after 72 hrs of Plasmodium falciparum W2 by SYBR green I assay; settings: W2, 72 h; outline: as §1
Plasmodium falciparum [6] = test: Growth inhibition after 72 hrs of Plasmodium falciparum W2 by HRPII ELISA; settings: W2, 72 h; outline: as §2

Row | SMILES | IC50 (Plasmodium falciparum [1]) [µM] | IC90 (Plasmodium falciparum [1]) [µM] | IC50 (Plasmodium falciparum [2]) [µM] | IC90 (Plasmodium falciparum [2]) [µM] | IC50 (Plasmodium falciparum [3]) [µM] | IC90 (Plasmodium falciparum [3]) [µM] | IC50 (Plasmodium falciparum [4]) [µM] | IC90 (Plasmodium falciparum [4]) [µM] | IC50 (Plasmodium falciparum [5]) [µM] | IC90 (Plasmodium falciparum [5]; read-out: IC90) [µM] | IC50 (Plasmodium falciparum [6]) [µM] | IC90 (Plasmodium falciparum [6]) [µM] | IC90 (Plasmodium falciparum [5]) [µM]
1 | C=CC1CN2CC[C@H]1C[C@H]2[C@H](O)c1ccnc2ccc(OC)cc12 (single isomer, unassigned) [QUININE HYDROCHLORIDE] | 0.0069 | 0.0637 | 0.0059 | 0.0426 | 0.0066 | 0.0124 | 0.0067 | 0.0132 | 0.0222 | 0.116 | 0.0151 | 0.128 | –
2 | CCN(CC)CCCC(C)Nc1ccnc2cc(Cl)ccc12 (configuration not stated) [CHLOROQUINE PHOSPHATE] | – | 0.0264 | – | 0.0332 | – | 0.0161 | – | 0.0158 | – | – | – | 0.129 | 0.125
3 | O[C@@H](c1cc(C(F)(F)F)nc2c(C(F)(F)F)cccc12)[C@H]1CCCCN1 [MEFLOQUINE HYDROCHLORIDE] | 0.0094 | 0.0298 | 0.0084 | 0.0256 | 0.0064 | 0.0233 | – | – | – | 0.0122 | 0.0019 | 0.008 | –

Reference: ChEMBL document CHEMBL1146201, “Comparison of a SYBR green I-based assay with a histidine-rich protein II enzyme-linked immunosorbent assay for in vitro antimalarial drug efficacy testing and application to clinical isolates” (Antimicrob Agents Chemother, 2007)
